Here are results for 167 variants from the RNAGym collection of RNA variant scans (doi:10.1126/science.aae0568).

The labels stand for the following.
B1: tRNA (parent)
chain: GUUCCGUUGGCGUAAUGGUAACGCGUCUCCCUCCUAAGGAGAAGACUGCGGGUUCGAGUCCCGUACGGAACG

Fewer inactive variants are shown than the library holds.

The variants in this data set derive from B1. Nature of the data set: yeast fitness relative to wild type (ratio to wild type); higher = fitter; tRNA-Arg(CCU), competitive growth, 37 C, YPD. An outline of the steps: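 A pool of Saccharomyces cerevisiae strains, each with a tRNA-Arg(CCU) gene variant at the native genomic locus, was competed in YPD at 37°C for 24 hours across six parallel replicates. The variants had been chemically synthesised at a 3% per-site mutation rate over 69 sites, and gene amplicons before and after competition were read by 100-nucleotide paired-end sequencing. Darwinian fitness relative to wild type rested on changes in genotype frequencies. Genotypes required ≥ 100 starting reads, and estimates < 0.5 were set to 0.5.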
For the variant U2G U16C, the yeast fitness was determined as 0.969. For C30G C31G G38C C46G the value was 0.768. In the case of G10C C24U C46U U64C, the yeast fitness was no more than 0.5. As to C29G C62U G68A, the yeast fitness worked out at 0.542. As for U2C C33U A42G G44C, the figure is no more than 0.5. For C5A U28A C31U G51C the value was no more than 0.5. As for C4U A14U, the figure is 0.611; as for G39C G51C C55G, no more than 0.5; as for C5G C61U A69U, 0.775.

Regarding U8A G18C C24A C29U U32C, the yeast fitness was no more than 0.5. On to C5G C55G A65C, for which the yeast fitness was 0.531. For the variant U2C A14G G18A U32A A45C A69C, the yeast fitness was no more than 0.5. Turning to C5U A15U G25A C29U C31U C34U, the yeast fitness was no more than 0.5.

As to C30A A37C G41A A43U G44C A70G, the yeast fitness is no more than 0.5. For A21G C22U C46U G56C the value was no more than 0.5. In the case of C55G G67A, the yeast fitness turned out to be 0.729. C4G C11G C55U G63A: the yeast fitness is no more than 0.5. For A14G G68A the value was 0.653. On to U16A C31A C33G G38A C66U, for which the yeast fitness is no more than 0.5.

As for G10C C22U U26A C49U A65U, the yeast fitness is no more than 0.5. U7G A43G C46G G63A: the yeast fitness is no more than 0.5. For the variant G9C A43U, the yeast fitness is 0.694. With U3C U13A C31U G41A, the yeast fitness came out at 0.524. For C5G G9A C27G the value was 0.544; for A14C C24A G67A, no more than 0.5; for G6C A15G G51A C66U A69C, no more than 0.5. As to C11G G48C, the yeast fitness came to 0.687.

Consider C24G C29A A43U A57G G68C, for which the yeast fitness was no more than 0.5. For U28C A40G A70U the value was 0.603; for A20C G23A U35A G52C C55A, no more than 0.5; for C11U A21U, 1.02.

As for C11A A21U G58C A70C, the yeast fitness was no more than 0.5.

On to A15U G17A U53C C66U A69U, for which the yeast fitness is no more than 0.5. As for C30G G58A A69U, the figure is 0.535; as for G25C U26A U35C, no more than 0.5; as for U2A U3C G6A U26C G56A, no more than 0.5. For U2C C11A C34G G51A the value was no more than 0.5; for C4G C11G C34U G38A G44C, no more than 0.5; for C30G G51C A65G, no more than 0.5. For C5G G6C G38C G58U the value was 0.551. For the variant A20C A36U U53A, the yeast fitness was no more than 0.5. As for G41A C60G C61U A65G, the figure is 0.644; as for C11U G25C A40U C49G G63C, no more than 0.5. For C24A U32C G39C A70C the value was no more than 0.5; for C24G U54C G68C, no more than 0.5; for C27U G51C C55A C60A, no more than 0.5. For C30G A65G the value was 0.639.

Turning to A21U A36C C60G A65C, the yeast fitness was 0.575. Regarding U13C G63C, the yeast fitness came to 0.742.

For the variant C5U A45C G63C, the yeast fitness is no more than 0.5. For U28C A37U A57C A69U A70C the value was no more than 0.5; for U8C C27U C31A C55A G56A A65G, no more than 0.5. As for U26C U32C U47A, the figure is no more than 0.5; as for C11U A40C G51A C61U A69C, no more than 0.5; as for G12A C49A U54A, no more than 0.5. As to C4U C11A A37C A65C, the yeast fitness is no more than 0.5. For G6C U8C A21C the value was no more than 0.5. As for U26G G51A, the figure is 0.598; as for U13C C27U G52A U53A C66U, no more than 0.5; as for C11G C49U, 0.631. As for U3C A20U G68U A69G, the figure is 0.99; as for A20C C27U A40C, 0.63; as for A43G U59C A70C, 0.658. In the case of G12A A15U C24U G44C G52C A69U, the yeast fitness was no more than 0.5. As for A21C U26A C31U, the figure is no more than 0.5. As for C27G A65U A70G, the figure is 0.575; as for U3A C4U C33U C61A, no more than 0.5. Turning to C4G C33G A40G, the yeast fitness is 0.528. For A14G A21C C30G A57G the value was no more than 0.5; for A15U C22U A70C, no more than 0.5; for A21C C34G A36G C46A, 0.586. As for U3A G9A A14G C66U, the figure is 0.575; as for A69U, 1.04; as for U8C G9C C49U G68U, no more than 0.5.

For C5U G52A G63C, the yeast fitness was no more than 0.5. In the case of U19C C55A, the yeast fitness was found to be 0.601. For U28C C46G the value was 1.08; for U28G G41C U53A, no more than 0.5; for U7A U19G A21U G67A, no more than 0.5. G10A C24U G41A C49U U53A C66G: the yeast fitness is no more than 0.5.

On to A21U U64C, for which the yeast fitness came to 0.775. As for C22U C29U G41A C55U C61A, the figure is no more than 0.5; as for U13G A20G U53G C66U, no more than 0.5.

In the case of C24G C27G A37G, the yeast fitness amounted to 0.575. For C11A G41A C66G the value was 0.536; for A14G U19C G67A, 0.76. For U3A A14U A42U C55A the value was no more than 0.5; for C33U A70C, 0.832; for C11G A14G, 0.529. In the case of A21G C61U A70G, the yeast fitness worked out at 0.761. As for U53G U54A C62U, the figure is 0.549. For A42G A43G C46G G56C the value was 0.57; for U8C C11G G63A C66G, no more than 0.5; for A15U C66U A69U, 0.566.

Take G10A U35G A37U: the yeast fitness amounted to 0.551. U3A C34A C49U C55G: the yeast fitness was no more than 0.5. Turning to C5G G17C C55U, the yeast fitness is no more than 0.5.

As for A20C G52A G68A, the yeast fitness was no more than 0.5.

For the variant G18A C46U C49U U59C G68A, the yeast fitness was no more than 0.5. For G23A U26G A40C C46G C60G the value was no more than 0.5. For C5U A20C C29U C34A C46A G50A A57U the value was no more than 0.5. Consider C4G C27U G41C U64A G67A, for which the yeast fitness was no more than 0.5.

For the variant C27U C30G C33G C34G A40U G52C G56C, the yeast fitness was no more than 0.5. As for A43C A65U, the figure is 0.753; as for U7A G41A C61A, no more than 0.5. For C11G C49A A57U U64A G67U the value was no more than 0.5. As for G6A C27G A45G, the figure is 0.521; as for U7C C33A G58C G67A, 0.602; as for U2G A20G C33U G39A A65G, no more than 0.5.

Regarding G9C C61U C66G, the yeast fitness was no more than 0.5. For A14G C22G U35G A40C A70G the value was no more than 0.5; for A20G C31G C61G C66U A69U, 0.545; for U2A U47G C66U, no more than 0.5. G17C U35A: the yeast fitness is no more than 0.5. For A37C A65G the value was 0.94; for A21C C24G A37U C55U, no more than 0.5. For C5G G38A A69U the value was 0.559; for C24U A57G, 0.809; for G9A C31G A65C, no more than 0.5. For G50A C62A the value was 0.875; for G12A A21G C46G G51A A69U, no more than 0.5. Turning to U7C G10A U19A G44C G67C, the yeast fitness is no more than 0.5. In the case of A37C A42C A69U, the yeast fitness worked out at 0.749. On to A14C C29U C33G, for which the yeast fitness was determined as 0.527. As for C4A C34A, the figure is 0.817; as for U7A G9C C24A A43U G52A, no more than 0.5; as for C5G A14U G25A G56A G67A, no more than 0.5.

Consider U13C A15U C27U A69U, for which the yeast fitness was no more than 0.5. For C60A A69U the value was 0.746; for C5A A15G C61A, no more than 0.5; for G10U A69C, 0.827.

In the case of U8C U16C A65G, the yeast fitness worked out at 0.707. For C34G A40C G44A the value was no more than 0.5; for G6C A42U C61A U64A A69U, no more than 0.5. Take U7C C34U: the yeast fitness is 0.699. With C11U A15U C22U G67A, the yeast fitness was no more than 0.5.

Regarding C11G G25A A37U, the yeast fitness was 0.573.

With U26A G44C C55U G67U, the yeast fitness was found to be 0.759. As for C30A A40G U59G A70C, the figure is no more than 0.5; as for C29U U32C G51C, no more than 0.5; as for A20U A45U, 0.777. As for A15C A40G U53C, the yeast fitness is no more than 0.5. For the variant C5G C11G U35C, the yeast fitness turned out to be 0.643. For U7C A65C the value was 0.912. For U2A A70G the value was 0.979.

In the case of U8A C46A G68C, the yeast fitness is no more than 0.5.

Consider U28G C29G G41A, for which the yeast fitness was no more than 0.5. For A42G G51C the value was no more than 0.5; for U16C C31U C55U, 0.659. As for G12A C33U C46A C55G, the figure is no more than 0.5; as for G25A G38C G48A C60U, no more than 0.5; as for G6A A57C, 0.627.

Regarding U19C C34A G50C G56A, the yeast fitness came to 0.55. For A21U U32C A36G A37U U53G the value was no more than 0.5; for C27G G38C C62G C66U, no more than 0.5. For C11G A36C C46G C60G the value was 0.68; for A21C A37C A69U, no more than 0.5; for C22U G58C A69G, 0.602. Turning to A20U G25C A37G C60G C61G A70U, the yeast fitness is no more than 0.5. For C4G C27A U32G G39U G41C C66G the value was no more than 0.5; for C11U C34U G41A, no more than 0.5; for U7G A42C G44C A65C, 1.08.

Regarding C4A G18A G25C, the yeast fitness came to 0.515. Regarding U8A C31G C46U C60A, the yeast fitness was no more than 0.5.

Consider C24U C31G U32A, for which the yeast fitness is 0.504. For C4U A15U U28C the value was 0.55; for C30G C60U, 0.552.
